Test results: ChEMBL document CHEMBL1158493, “Amide isosteres of oroidin: assessment of antibiofilm activity and C. elegans toxicity” (J Med Chem, 2009)
The source made the active and inactive calls.

Experiments:
Caenorhabditis elegans = experiment: Toxicity in Caenorhabditis elegans L4 stage larva assessed as toxicity threshold after 6 to 7 days; assay type: organism-based; details: in vivo
How it was run: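 Synchronized C. elegans N2 L1s (bleach egg prep, M9 starvation) grown on NGM/OP50 at 20 °C to L4. Two L4s per well in S medium with 5% HB101, compound 100 µM–1 mM, final DMSO 0.8–1.0%, in triplicate. Plates shaken at 22.5 °C for 6–7 days. Wells scored on day 4 and day 6/7 for clearing and population size. Threshold narrowed in 100 µM steps.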

Acinetobacter baumannii = experiment: Antibioflim activity in Acinetobacter baumannii ATCC 19606 after 24 hrs by general static inhibition assay; assay type: functional, ATCC 19606 = CIP 70.34 = JCM 6841
How it was run: (§1)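 Static biofilm inhibition: overnight wild-type culture subcultured to OD600 0.01 in LBNS (PA14) or LB (A. baumannii) containing compound (DMSO stocks), in PVC 96-well plates; covered, sealed, stationary 37 °C for 24 h. Wells washed with water, stained with 0.1% crystal violet for 30 min at ambient temperature, washed, and stain solubilized in 95% ethanol. Read-out is OD540.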

Pseudomonas aeruginosa [1] = experiment: Antibioflim activity in Pseudomonas aeruginosa PA14 after 24 hrs by general static inhibition assay; assay type: functional, organism-based; how it was run: as §1
Pseudomonas aeruginosa [2] = experiment: Antibioflim activity in Pseudomonas aeruginosa PA14 at 100 uM after 24 hrs by general static inhibition assay; assay type: functional; details: PA14, 24 h; how it was run: as §1
Pseudomonas aeruginosa [3] = experiment: Antibioflim activity in Pseudomonas aeruginosa PA14 after 24 hrs by general static dispersion assay; assay type: functional
How it was run: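 Static dispersion: wild-type PA14 subcultured to OD600 0.05 in LBNS in PVC 96-well plates, sealed, biofilm formed stationary at room temperature for 24 h. Medium replaced with fresh medium plus compound, then stationary 37 °C for 24 h. Crystal violet 0.1% for 30 min, ethanol-solubilized, read at OD540. Percent dispersion is treated versus untreated established biofilm.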

Pseudomonas aeruginosa [4] = experiment: Inhibition of biofilm formation against Pseudomonas aeruginosa PA14 after 24 hrs; details: PA14, 24 h
Pseudomonas aeruginosa [5] = experiment: Antibioflim activity in Pseudomonas aeruginosa PAO1; assay type: functional, organism-based
[6] = Pseudomonas aeruginosa, PA14, 24 h, read-out: IC50

Row | SMILES | Activity (Caenorhabditis elegans) [mM] | inhibition (INH) (Acinetobacter baumannii) [%] | IC50 (Pseudomonas aeruginosa [1]; [6]) [µM] | inhibition at 100 µM (Pseudomonas aeruginosa [2]) [%] | Activity (Pseudomonas aeruginosa [3]) | IC50 (Pseudomonas aeruginosa [1]) | IC50 (Pseudomonas aeruginosa [4]) [µM] | IC50 (Pseudomonas aeruginosa [5]) [µM]
1 | CCCCCCC(CCCCCC)NC(=O)CCCc1c[nH]c(N)n1 | 0.95 |  |  |  |  |  |  | 
2 | CCCCCCCCCCCc1c[nH]c(N)n1 | > 1 |  |  |  |  |  |  | 
3 | CCCCCCc1cn(CCCc2c[nH]c(N)n2)nn1 | > 1 |  |  |  |  |  |  | 
4 | CCOc1ccc(NC(=O)NCCCc2c[nH]c(N)n2)cc1.Cl |  | 11 | 50.4 | 81 | inactive |  |  | 
5 | Cl.Nc1nc(CCCNS(=O)(=O)c2cccc3cccnc23)c[nH]1 |  | 17 |  | 50 | inactive | Not Active |  | 
6 | Cn1c(C(=O)NCCCc2c[nH]c(N)n2)cc(Br)c1Br [DIHYDROSVENTRIN] | 0.48 |  |  |  |  |  |  | 
7 | CCCCCCS(=O)(=O)NCCCc1c[nH]c(N)n1.Cl | > 1 | 24 | 10.1 | 80 | 42% |  | 10.1 | 
8 | Cl.Nc1nc(CCCNC(=O)Nc2ccccc2)c[nH]1 |  | 29 |  | 35 | inactive | Not Active |  | 
9 | Cl.Nc1nc(CCCNC(=O)Nc2ccc(F)c(Cl)c2)c[nH]1 |  | 18 | 25.7 | 90 | 55% |  | 25.7 | 
10 | Cc1cc(C)cc(S(=O)(=O)NCCCc2c[nH]c(N)n2)c1.Cl |  | 17 | 46.2 | 87 | inactive |  |  | 
11 | Cl.Nc1nc(CCCNC(=S)NC2CCCCC2)c[nH]1 |  | 14 | 22.6 | 89 | 25% |  | 22.6 | 
12 | Cl.Nc1nc(CCCNS(=O)(=O)c2cccc(C(=O)O)c2)c[nH]1 |  | 11 |  | 14 | inactive | Not Active |  | 
13 | Cl.Nc1nc(CCCNS(=O)(=O)c2ccccc2F)c[nH]1 |  | 11 |  | 43 | inactive | Not Active |  | 
14 | Nc1ncc(/C=C/CNC(=O)c2cc(Br)c(Br)[nH]2)[nH]1 [OROIDIN] | 0.65 |  | 160 |  |  |  |  | 190
15 | Cl.Nc1nc(CCCNS(=O)(=O)c2ccc(Br)cc2)c[nH]1 |  | 25 | 19.4 | 85 | inactive |  |  | 
16 | Cl.Nc1nc(CCCNC(=S)Nc2ccccc2)c[nH]1 |  | 8 | 26.8 | 90 | inactive |  |  | 
17 | CCCCCCNC(=O)CCCc1c[nH]c(N)n1 | > 1 |  |  |  |  |  |  | 
18 | Cl.Nc1nc(CCCNS(=O)(=O)c2ccc3ccccc3c2)c[nH]1 |  | 26 | 15.6 | 93 | inactive |  |  | 
19 | Cc1ccc(S(=O)(=O)NCCCc2c[nH]c(N)n2)cc1.Cl |  | 8 |  | 45 | inactive | Not Active |  | 
20 | Cl.Nc1nc(CCCNC(=O)NC2CCCCCC2)c[nH]1 |  | <5 |  | 70 | inactive | Not Active |  | 
21 | Cl.Nc1nc(CCCNC(=O)NCc2ccccc2)c[nH]1 |  | 7 |  | 45 | inactive | Not Active |  | 
22 | CCCCCCNC(=O)NCCCc1c[nH]c(N)n1.Cl |  | 28 | 35.4 | 94 | inactive |  |  | 
23 | Cl.Nc1nc(CCCNS(=O)(=O)c2ccc(C(F)(F)F)cc2)c[nH]1 |  | 23 | 25.1 | 92 | inactive |  |  | 
24 | CC(=O)c1cccc(NC(=O)NCCCc2c[nH]c(N)n2)c1.Cl |  | 11 |  | 69 | inactive | Not Active |  | 
25 | Cc1ccc(F)cc1NC(=O)NCCCc1c[nH]c(N)n1.Cl |  | 12 | 46.7 | 81 | inactive |  |  | 
